Assay outcomes from PubChem BioAssay.
MEKK3 PB1 HTS – MEKK3-MEK5 PB1 interaction, increase or decrease; Q99759; bead-based flow cytometry, Alexa488-MEK5 binding to MEKK3; actives lie on both sides; 0 = blocked by unlabeled MEK5, 100 = vehicle; binding response (% of control), % at 10 µM; 290,000 compounds, 1.4% hits;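 active means binding response more than 3 SD above or below the average of its plate-row segment, actives on both sides; inconclusive means wells at one plate position flagged as instrument error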;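 further: Alexa488 bead fluorescence after subtracting the streptavidin-only scavenger bead signal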
Target sequence (Q99759 whole entry, looked up): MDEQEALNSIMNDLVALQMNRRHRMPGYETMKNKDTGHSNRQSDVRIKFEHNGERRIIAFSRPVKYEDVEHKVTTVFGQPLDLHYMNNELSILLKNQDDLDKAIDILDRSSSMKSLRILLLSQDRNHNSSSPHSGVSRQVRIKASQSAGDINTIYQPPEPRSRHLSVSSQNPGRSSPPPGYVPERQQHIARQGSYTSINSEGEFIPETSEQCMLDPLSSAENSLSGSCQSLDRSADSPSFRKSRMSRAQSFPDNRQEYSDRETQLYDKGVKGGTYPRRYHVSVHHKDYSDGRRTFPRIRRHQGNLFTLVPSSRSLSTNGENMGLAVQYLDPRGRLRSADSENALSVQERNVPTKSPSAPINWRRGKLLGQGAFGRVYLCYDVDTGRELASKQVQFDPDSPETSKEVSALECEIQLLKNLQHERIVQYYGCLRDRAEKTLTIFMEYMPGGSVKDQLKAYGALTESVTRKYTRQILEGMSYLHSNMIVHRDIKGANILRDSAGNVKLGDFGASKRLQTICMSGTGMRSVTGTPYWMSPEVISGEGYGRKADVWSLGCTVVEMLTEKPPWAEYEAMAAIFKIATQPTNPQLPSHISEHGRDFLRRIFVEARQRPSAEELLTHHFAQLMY
NS3 helicase inh – inhibitors of Hepatitis C virus NS3 helicase; NS3 helicase DNA unwinding, Cy5 molecular beacon fluorescence; inhibition, % at 10.9 µM; 290,000 compounds, 0.56% hits; AID 1800;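 active means inhibition above the mean of all tested compounds plus 3 SD, set per campaign, cut at about 35% in these data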;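 further: 0% = DMSO wells and 100% = thioflavine S control wells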
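Assay system – hepatitis C virus NS3 helicase domain fragment enzyme · Buffer or medium – MOPS pH 6.5, MgCl2, DTT, Tween20, BSA · Reagent – Cy5/quencher beacon DNA duplex and ATP to start · Compound – single 10.9 µM dose · Timing – 1 h at 25 °C · Technique – Cy5 beacon fluorescence read at start and 1 h · Measure – % inhibition of unwinding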
MEKK2wt PB1 HTS – raises or lowers MEK5 binding to wildtype human MEKK2 PB1 domain. bead flow cytometry, Alexa488-MEK5 binding to MEKK2 WT; actives lie on both sides. AID 1531. binding response (% of control), % at 10 µM. Q9Y2U5. 290,000 compounds, 1.1% hits; in the data active means binding response below about 67% or above about 130%; inconclusive means no clear call, values can overlap the other calls; inactive means in between
DNA FID counter – counter-screen for HCV NS3 helicase inhibitors: DNA intercalator displacement | DNA fluorescent intercalator displacement, fluorescence | inhibition, % at 7.9 µM | 290,000 compounds, 0.17% hits; in the data active means inhibition above about 37%;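 further: 0% = vehicle and 100% = reference compound; higher means more ethidium bromide displaced from hairpin DNA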
T cruzi repl – T. cruzi replication inhibition | T. cruzi beta-gal in NIH3T3, luminescence, 90 h | inhibition, % (concentration not given with the values) | 300,000 compounds, 1.4% hits;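 active means mean inhibition across valid replicates above about 55%, limit read from the data; inconclusive means mean below that limit but half or more replicates reach it; inactive means mean below it, under half of replicates reach it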;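 further: signal also drops with host cell toxicity which is not excluded here; 0% = plate median of DMSO wells and 100% = zero luminescence signal; higher percent means less beta-gal luminescence so fewer parasites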
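System: Mouse NIH/3T3 fibroblasts infected with β-gal-expressing T. cruzi Tulahuen C4 | Quantity: NIH/3T3 cells, 5,000 per well | Reagent: 5000 reporter trypomastigotes per well | Dosing: Compound pinned at 50 nL/well, DMSO | Schedule: 3 h host attachment, then at least 90 h co-culture | Detection: GalScreen luminescence, 60 min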
MEKK2 mut-MEK5 – signal of MEK5 binding to mutant human MEKK2 PB1 domain. 290,000 compounds, 0.35% hits. AID 1530. bead flow cytometry, Alexa488-MEK5 binding to MEKK2 mutant. percent response, % at 10 µM; in the data active means percent response above about 24%, passing the limit was not always enough
* = called active by the depositor; u = inconclusive; x = not tested or not shown; ! = not active in a repeat; [ ] = dose if it differs, or a comment. A selection: hits, their analogues and other compounds. The true share with any hit is near 4.1%.

SMILES	MEKK3 PB1 HTS	NS3 helicase inh	MEKK2wt PB1 HTS	DNA FID counter	T cruzi repl	MEKK2 mut-MEK5
OCc1cn(-c2ccccc2)nc1-c1ccc(-c2nn(-c3ccccc3)cc2CO)cc1	92.0	8.1	94.0	-7.8	21.7	-8.0
CCC(c1nnnn1CCc1ccccc1)N(Cc1ccco1)Cc1cc2c(C)ccc(C)c2[nH]c1=O (configuration not stated)	101.0	-12.3	104.0	-10.0	55.4*	4.0
Cc1c(O)cccc1C(=O)N[C@@H](CSc1ccccc1)[C@H](O)CN1C[C@H]2CCCC[C@H]2C[C@H]1C(=O)NC(C)(C)C	103.0	-19.6	98.0	-17.1	66.6*!	0.0
O=C(O)/C=C/C(=O)Nc1ccc(OC(F)(F)F)cc1	105.0	-3.5	-3.0*	2.2	-8.5	2.0
CC(Sc1ccccc1)C(=O)NCC(c1ccco1)N1CCCCC1 (configuration not stated)	x	x	x	x	4.5	x
Cc1ccsc1C(=O)N1CCCC(CO)(Cc2ccccc2F)C1 (configuration not stated)	96.0	-3.8	97.0	-28.3	8.7	3.0
CC1CCCC(NCC(O)COC(c2ccc(F)cc2)c2ccc(F)cc2)C1C (configuration not stated)	101.0	-72.8	143.0*	46.5*	20.8	7.0
C=CCc1cccc2cc(C(=O)Nc3ccc(F)cc3)c(=O)oc12	107.0	-0.9	108.0	0.5	-5.5	3.0
O=C(CN1C(=O)COc2ccccc21)N(Cc1cccnc1)Cc1cccc(F)c1	96.0	6.5	103.0	-15.3	71.0*	1.0
CCC(C)NC(=O)c1c(N)n(/N=C/c2ccccn2)c2nc3ccccc3nc12 (configuration not stated)	101.0	2.2	105.0	-2.8	62.4*	0.0
O=C(NCc1cccc(Cl)c1)C1CCC(=O)N(CCN2CCOCC2)C1 (configuration not stated)	105.0	1.0	105.0	-5.6	-4.4	7.0
CCOC(=O)c1[nH]c(C)c(CC(C)C)c1C	87.0	-0.8	89.0	-12.2	-0.7	-9.0
Cc1ccc(C(=O)C[n+]2cc(-c3ccc(C)cc3)n3c2CCCCC3)cc1	x	-88.9	x	38.9*	69.0*	x
Fc1ccc(-n2cc(CNCCc3ccncc3)c(-c3ccccc3Cl)n2)cc1	99.0	-46.6	113.0	28.9	13.5	10.0
O=C(c1ccc2c(c1)OCO2)C1CCCN(Cc2cccn2-c2cccnc2)C1 (configuration not stated)	108.0	0.0	112.0	-0.6	57.9*	10.0
CCOC(=O)Nc1ccc(Cc2ccncc2)cc1	82.0	-9.5	75.0	-7.7	-0.8	-10.0
O=C(Nc1ncc(Cc2cccc(C(F)(F)F)c2)s1)c1ccc(-c2cccc([N+](=O)[O-])c2)o1	99.0	6.5	108.0	-4.7	61.8*	23.0
Cn1c(SCC(=O)N2CCN(S(=O)(=O)c3ccccc3)CC2)nc2ccccc21	109.0	3.2	108.0	-21.6	7.3	6.0
O=C(CN(c1cccc([N+](=O)[O-])c1)S(=O)(=O)c1ccccc1)N1CCCCC1	103.0	-0.9	101.0	-17.7	-8.8	0.0
Fc1ccccc1N1CCN(CC2CCCCC2)CC1	105.0	6.7	112.0	0.1	12.1	3.0
Cc1cccc(-c2cc3c(N=O)c4ccccc4c-3n[nH]2)c1	101.0	-3.5	91.0	0.7	62.0*	-6.0
COc1cc(C)c(N)cc1C(C)C	98.0	0.0	99.0	7.2	67.4*	2.0
CCOc1ccccc1NC(=O)CSc1nc(N)c(C#N)cc1C#N	99.0	24.7	98.0	-3.6	-10.7	3.0
O=C(NC(=S)N1CCN(Cc2ccc3c(c2)OCO3)CC1)c1cccc(Br)c1	108.0	-13.5	108.0	-17.7	-3.0	-1.0
Oc1cccc(Nc2c3ccccc3nc3ccccc23)c1	108.0	26.3	118.0	41.9*	70.5*	14.0
SMILES	MEKK3 PB1 HTS	NS3 helicase inh	MEKK2wt PB1 HTS	DNA FID counter	T cruzi repl	MEKK2 mut-MEK5
Cc1nn(C)cc1CN(C)C(=O)CCc1nnc(CCC2CCCCC2)o1	98.0	-2.4	81.0	-18.3	-8.7	-12.0
O=C(Oc1ccc(/C=N/NC(=O)c2ccccc2F)cc1)c1ccccc1	103.0	8.5	104.0	-19.6	0.4	2.0
NC(=O)CN1CCN(S(=O)(=O)c2ccc(Br)cc2)CC1	102.0	5.4	100.0	0.8	2.1	0.0
Cc1nnsc1C(=O)NC1CCCc2c1cnn2-c1ccc(C(C)(C)C)cc1 (configuration not stated)	100.0	-10.6	96.0	-29.1	56.4*	-1.0
NC(N)=NN=C1c2ccccc2-c2ccccc21	103.0	9.7	109.0	11.0	-7.7	15.0
OCC(O)[C@@H](O[C@H]1O[C@H](CO)[C@@H](O)[C@H](O)[C@H]1O)[C@H](O)[C@@H](O)CO (some centres not stated)	x	x	x	x	-6.7	x
COc1nc(NCCO)nc(Nc2ccccc2F)n1	105.0	-8.2	107.0	-0.7	-18.7	8.0
Cc1cc(C(=O)CCl)c(C)n1CCc1ccc(F)cc1	102.0	-12.8	95.0	3.8	72.6*	-2.0
CCn1c(=NC(=O)CS(=O)(=O)c2ccc(C)cc2)sc2cccc(OC)c21	x	x	x	x	59.2*	x
O=C(CCc1ccccc1)NNc1cc(N2CCCCC2)nc(N2CCCCC2)n1	99.0	6.0	97.0	-4.3	56.8*	-5.0
O=C(COC(=O)c1ccccc1SCC(=O)N1CCCC1)NC1CCS(=O)(=O)C1 (configuration not stated)	x	x	x	x	-4.4	x
CC(C)n1c(NCCO)nc2ccccc21	98.0	-0.7	85.0	0.3	-13.4	-13.0
O=c1[nH]c(CN2CCN(C/C=C/c3ccccc3)CC2)nc2cc(Cl)ccc12	104.0	-4.9	114.0	7.7	61.1*	7.0
CC(C)(C)C(=O)OCCn1c(=O)c2cc3c(=O)n(CCOC(=O)C(C)(C)C)c(=O)c3cc2c1=O	2.0*[inhibitor]	0.8	2.0*[inhibitor]	-2.3	-3.3	-16.0
CCNc1c(NS(=O)(=O)c2ccc(OC)cc2)c(=O)oc2ccccc12	103.0	1.3	104.0	-14.8	-5.8	0.0
Oc1c(Br)cccc1/C=N/c1ncn[nH]1	102.0	9.1	99.0	0.4	-13.5	3.0
O=C1/C(=C/c2c[nH]c3ccccc23)CCC/C1=C\c1c[nH]c2ccccc12	89.0	7.5	81.0	-9.5	44.5	96.0*
Cc1ccc(SCC(=O)NCC2CCCO2)cc1 (configuration not stated)	96.0	1.0	94.0	4.2	-6.4	-10.0
